# The entries come from a sample that favours hits as a whole.
# HSF1 inhib = HSF1 inhibition | NIH3T3-HGL HSE-luciferase, MG132-induced, luminescence 8 h; hits give low values | activity change, negative = inhibition, % at 7.5 µM (by protocol) | 300,000 compounds, 0.77% hits | AID 2098;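 active = more than half of replicate wells show activity change below -50%, luminescence cut by over half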;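 also: luciferase reports HSF-1 transcriptional activity via heat shock element; 0% = median of DMSO wells and -100% = zero luminescence signal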
# HSF1 activator = increases HSF-1 driven luciferase reporter signal. NIH3T3-HGL HSF-1 luciferase reporter, MG132, 8 h; 100% = twice DMSO control signal. activation, % at 9 µM. 300,000 compounds, 1.7% hits;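 active = mean replicate activation of at least 50% with a set share of replicates each reaching 50%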;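 also: 0% = median of the neutral control wells and 100% = twice that signal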
# T cruzi inh = blocks replication of Trypanosoma cruzi | T. cruzi beta-gal in NIH3T3, luminescence, 90 h | AID 1885 | inhibition, % (no concentration beside the values) | 300,000 compounds, 1.4% hits;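 active = mean inhibition across valid replicates above about 55%, limit read from the data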;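 also: signal also drops with host cell toxicity which is not excluded here; 0% = plate median of DMSO wells and 100% = zero luminescence signal; higher percent means less beta-gal luminescence so fewer parasites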
#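 Incubation – ≥90 h infection period, 3 h prior cell attachment · System – NIH/3T3 fibroblasts plus reporter T. cruzi · Doses – compound pinned at 50 nL/well, DMSO · Read-out basis – percent inhibition of parasite-derived β-gal signal · Signal – luminescent β-galactosidase signal after 60 min lysis · Also added – 5000 T. cruzi trypomastigotes/well · Medium – Low-serum DMEM with 2% FBS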
# L major viab = reduces viability of Leishmania major promastigotes; resazurin fluorescence viability; inhibition, % at 10 µM; 200,000 compounds, 9% hits; AID 1063; in the data active = inhibition above about 50%;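 also: promastigotes grown with compound for 44 hours at 28 °C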
# Hsp70 activator = Hsp70 transcriptional activation, primary screen. activation, % at 10 µM. HeLa Hsp70 promoter luciferase reporter, luminescence; scaled: vehicle 0, proteasome-inhibitor control 100%. AID 1203. 200,000 compounds, 0.04% hits;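 active = activation above the mean across all tested compounds plus 3 SD, cutoff set per campaign, cut at about 5.5% in these data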;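 also: 100% = MG132 at 30 µM as the positive control and 0% = DMSO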
# Active calls of the source: *; u = inconclusive; x = not tested or not shown.
SMILES,HSF1 inhib,HSF1 activator,T cruzi inh,L major viab,Hsp70 activator
CN(C1CC(C)(C)NC(C)(C)C1)S(=O)(=O)CC12CCC(CC1=O)C2(C)C (stereo not given),-3,21,-14,x,x
Cc1ccccc1/C=N/Nc1nc2ccccc2[nH]1,177,229*,32,79*,0
O=C(Nc1ccc2c(c1)OCCO2)c1cc2sccc2n1Cc1ccc(F)cc1,-8,-2,33,97*,0
Cc1ccc(C(=O)O/N=C(\N)c2ccccc2)c(Cl)c1,-81*,-83,-16,x,x
O/N=C(\CN1CCCCC1)c1ccccc1,-5,-6,-1,x,x
COc1ccc(C(=O)Nn2c(SCC(=O)c3ccc(Cl)cc3)nc3ccccc3c2=O)cc1,-71*,-75,8,8,0
Cc1ccc(C(C)C)c(OCC(=O)Nn2c(=O)[nH]c3ccccc3c2=O)c1,-3,-10,-9,59*,-1
CC(C)CCN(C)C1CCN(S(=O)(=O)c2ccc(F)cc2)CC1,-3,5,23,95*,0
COc1ccc(C(CC(=O)Nc2nccs2)n2cccc2)cc1 (stereo not given),33,58*,-3,6,0
CNC(=O)C1CCN(S(=O)(=O)c2c(C)noc2/C=C/c2ccc(OC)cc2)CC1,-11,-12,15,x,x
c1ccc(-c2ccccc2OCCCN2CCCCC2)cc1,3,29,11,95*,0
COc1ccc(O)c(/C=N/NC(=S)Nc2cccc(S(=O)(=O)N(C)C)c2)c1,-4,1,9,99*,0
CCN(CC(=O)NC(C)(C)C)Cc1cc(=O)n2c(-c3ccccc3)csc2n1,-5,-4,4,x,x
O=c1[nH]c(CSc2ncn[nH]2)nc2ccccc12,-6,4,-12,x,x
CCOc1cc2nc(-c3ccc(OC)c(OC)c3)nc(NCCCN3CCOCC3)c2cc1OC,3,11,27,54*,0
c1ccc(-c2nc3ccccc3c3nncn23)cc1,-59*,-70,-14,2,0
COc1ccc(Nc2nc(-c3cccc([N+](=O)[O-])c3)nc3ccccc23)cc1,1,-8,65*,26,0
CCOC(=O)Cn1nc(C)c2ccccc2c1=O,-1,10,-7,11,0
O=C(Nc1ccccc1)C(=O)c1c[nH]c2ccccc12,40,68*,0,x,x
S=C(NCCC(c1ccccc1)c1ccccc1)Nc1ccc(Cl)cc1,41,54*,31,16,0
Cc1ccc(S(=O)(=O)NCC(C)NC(=O)CN2CCOCC2)cc1 (stereo not given),5,7,-5,x,x
O=C(COC(=O)c1c(Cl)ccc(Cl)c1Cl)NC(=O)NCc1ccccc1,4,-9,11,79*,0
CN=C1SC(CC(=O)Nc2cccc(Cl)c2Cl)C(=O)N1C (stereo not given),-7,-11,26,-2,0
O=C1C(NS(=O)(=O)c2cccs2)=C(N2CCN(c3cccc(C(F)(F)F)c3)CC2)C(=O)c2ccccc21,6,28,29,62*,0
Cc1csc(Cn2c(CN(C)C)nc3ccccc3c2=O)n1,6,5,-2,-3,0
SMILES,HSF1 inhib,HSF1 activator,T cruzi inh,L major viab,Hsp70 activator
CC(=O)c1ccc(OCC(O)CN2CCN(CCN3C(=O)c4cccc5cccc(c45)C3=O)CC2)cc1 (stereo not given),7,23,9,91*,0
CCOC(=O)N1CCN(S(=O)(=O)c2cc(Cl)c(OC)cc2Cl)CC1,41,70*,9,-2,-1
O=C(Nc1cccc(Cl)c1)c1ccc(Cn2cc(Cl)cn2)cc1,20,53*,5,2,0
CC(=O)Nc1ccc(S(=O)(=O)N2CCSC2c2ccccc2Cl)cc1 (stereo not given),15,40,0,64*,0
Cc1cc(C)nc(-n2nc(C)cc2NC(=O)CN2CCc3ccccc3C2)n1,-4,21,23,54*,0
CCOc1ccc(-c2[nH]nc3c2C(c2ccc4c(c2)OCO4)C(C#N)=C(N)O3)cc1OC (stereo not given),0,6,-10,51*,0
CCCCC1=CC2=CC(=O)C(C)(OC(=O)c3ccco3)C(=O)C2=CO1 (stereo not given),-2,6,-7,x,x
CC[C@@]1(c2cccc(C)c2)C(=O)N(C(=O)OC)N1C(=O)OC,-2,4,-3,x,x
Cc1ccc(S(=O)(=O)N(CC(=O)NCCSCc2ccco2)c2cc(C)ccc2C)cc1,10,19,14,100*,0
CCCCNCCOCCOc1ccccc1-c1ccccc1,u,-60,7,92*,0
O=C(NCCc1ccc(Cl)cc1)c1ccc2nc[nH]c2c1,23,22,-6,1,0
CCOC(=O)C1(CCCc2ccccc2)CCN(C(=O)c2cnn(CC)c2)CC1,x,x,x,30,0
CCC(=O)NC(c1ccc([N+](=O)[O-])cc1)c1c(O)ccc2ccccc12 (stereo not given),14,16,3,69*,0
CC(=NCCc1ccccc1)C1=C(O)CSC1=O,-79*,-83,1,-5,0
Cc1ccc2nc(-c3ccccc3)cc(C(=O)N(C)CC(=O)Nc3ccccc3Br)c2c1,-3,0,47,x,x
CCOc1cc(C(=O)N2CCN(C/C=C/c3ccccc3)CC2)cc(OCC)c1OCC,3,28,33,66*,-1
O=C(CSc1nnc(-c2ccncc2)o1)NCc1ccccc1Cl,7,27,-4,-2,0
CCOc1ccccc1N(CC(=O)Nc1cccc(OC)c1)S(=O)(=O)c1ccccc1,1,7,4,x,x
Cc1cc([N+](=O)[O-])nn1CC(=O)N/N=C/c1ccc(O)cc1O,3,-4,0,x,x
COCCCN1CC(=O)N2Cc3[nH]c4ccccc4c3C[C@H]2C1=O,5,-9,-8,x,x
Cc1ccc(CC2(O)CC(C)N(C)CC2C)c(C)c1 (stereo not given),1,5,6,69*,0
COc1ccc(S(=O)(=O)N2CCN(S(=O)(=O)c3ccc4c(c3)OCCO4)CC2)cc1,0,1,-9,-5,0
CC(=O)c1cccc(N(CC(=O)Nc2ccccc2C(=O)N2CCCC2)S(C)(=O)=O)c1,-5,20,6,x,x
CCn1cc(CNC(=O)c2cc(-c3cc(OC)ccc3OC)nc3ccccc23)c(C)n1,-11,14,-10,56*,0
CC(C)[N+]1=C2C=CC=CC=C2SC12C([N+](=O)[O-])=CC(=[N+]([O-])[O-])C=C2[N+](=O)[O-] (stereo not given),1,11,4,x,x
SMILES,HSF1 inhib,HSF1 activator,T cruzi inh,L major viab,Hsp70 activator
Cc1ccc(N2C(S)=C(C#N)C(=O)NC23CCCCC3)cc1,2,25,-25,-1,0
O=C1CSC(c2c(F)cccc2Cl)N1c1cccc(F)c1 (stereo not given),1,-4,-17,88*,0
O=C(CCSc1nc2ccccc2s1)N/N=C/c1c(O)ccc2ccccc12,-2,-8,46,58*,0
CCOc1ccc(Br)cc1C(=O)N/N=C/c1ccccn1,-3,19,-2,x,x
CCOc1ccc(S(=O)(=O)Nc2ccc(C(=O)N/N=C/c3c(C)nn(-c4ccccc4)c3N3CCCC3)cc2)cc1,-8,-4,-3,1,0
COc1ccccc1NC1=C(Cl)C(=O)N(c2ccccc2)C1=O,-7,-1,0,-4,0

# Source: PubChem
